Results: ChEMBL document CHEMBL2046284, “N-Pyridyl and Pyrimidine Benzamides as KCNQ2/Q3 Potassium Channel Openers for the Treatment of Epilepsy” (ACS Med Chem Lett, 2011)
Activity calls are given as the source filed them. The calls are words filed in the database; no cut-off is given here.

Columns and labels:
[1] = Agonist activity at KCNQ expressed in CHO cells assessed as increase in KCl-induced 86Rb+ efflux incubated for 10 mins prior to KCl-induction by liquid scintillation; type: functional, cell-based
[2] = biological target: Voltage-gated potassium channel, KQT; KCNQ2(Kv7.2)/KCNQ3(Kv7.3) (Homo sapiens, UniProt O43525+O43526); assay: Agonist activity at KCNQ2/KCNQ3 expressed in CHO cells assessed as increase in KCl-induced 86Rb+ efflux incubated for 10 mins prior to KCl-induction by liquid scintillation counting; type: functional, cell-based
[3] = biological target: Voltage-gated potassium channel, IKs; KCNQ1(Kv7.1)/KCNE1(MinK) (Homo sapiens, UniProt P15382+P51787); assay: Antagonist activity at KCNQ1/MINK expressed in CHO cells assessed as inhibition of KCl-induced 86Rb+ efflux incubated for 10 mins prior to KCl-induction by liquid scintillation counting; type: functional, cell-based
[4] = biological target: Voltage-gated potassium channel KCNQ3/KCNQ5 (Homo sapiens, UniProt O43525+Q9NR82); assay: Agonist activity at KCNQ3/KCNQ5 expressed in CHO cells increase in KCl-induced 86Rb+ efflux incubated for 10 mins prior to KCl-induction by liquid scintillation counting; type: functional, cell-based
[5] = system: Cynomolgus monkey; assay: Toxicity in cynomolgus monkey assessed as nonhemolytic anemia after 28 days administered with repeated doses; type: organism-based, Macaca fascicularis; settings: in vivo, 672 h
[6] = system: Rattus norvegicus; assay: Toxicity in po dosed rat assessed as nonhemolytic anemia after 14 days; type: organism-based; settings: in vivo, 336 h
[7] = system: Rattus norvegicus; assay: Toxicity in rat assessed as nonhemolytic anemia after 28 days administered with repeated doses; type: organism-based; settings: in vivo, 672 h
[8] = system: Rattus norvegicus; assay: Antiepileptic activity in po dosed Wistar rat assessed as latency in maximum electric shock-induced hind limb extension administered 30 mins prior to electric shock-challenge measured up to 6 secs; type: functional; settings: Hindlimb
[9] = system: Rattus norvegicus; assay: Antiepileptic activity in po dosed Sprague-Dawley rat assessed as latency in PTZ-induced seizure administered 30 mins prior to PTZ-challenge measured up to 15 minutes; type: functional
[10] = Clearance in Sprague-Dawley rat at 2mg/kg, iv; type: ADME, organism-based; settings: in vivo
Procedure, shortened: (§1)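 Rats received a single 2 mg/kg intravenous dose. Half-life and clearance were determined, and volume of distribution (Vz) was calculated from the terminal phase.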

[11] = Selectivity ratio of EC50 for KCNQ3/KCNQ5 to EC50 for KCNQ2/KCNQ3
[12] = Tmax in Sprague-Dawley rat at 2 mg/kg, po; type: ADME, organism-based; design: dose 2 mg/kg, route oral; settings: in vivo
[13] = biological target: Voltage-gated inwardly rectifying potassium channel KCNH2 (Homo sapiens, UniProt Q12809); assay: Inhibition of human ERG
[14] = Activity at GABA(A) gated channel at 10 uM
[15] = Oral bioavailability in Sprague-Dawley rat at 2 mg/kg; type: ADME, organism-based; settings: in vivo
[16] = system: Rattus norvegicus; assay: Volume of distribution during terminal phase in Sprague-Dawley rat at 2 mg/kg, iv; type: ADME, organism-based; design: dose 2 mg/kg, route intravenous; settings: in vivo; procedure, shortened: as §1
[17] = Inhibition of L-type calcium channel
[18] = biological target: Sodium channel protein type 5 subunit alpha (Homo sapiens, UniProt Q14524); assay: Inhibition of NaV1.5
[19] = Half life in Sprague-Dawley rat at 2mg/kg, iv; type: ADME, organism-based; settings: in vivo; procedure, shortened: as §1

Sequence of Voltage-gated potassium channel KCNQ3/KCNQ5 (O43525 whole entry): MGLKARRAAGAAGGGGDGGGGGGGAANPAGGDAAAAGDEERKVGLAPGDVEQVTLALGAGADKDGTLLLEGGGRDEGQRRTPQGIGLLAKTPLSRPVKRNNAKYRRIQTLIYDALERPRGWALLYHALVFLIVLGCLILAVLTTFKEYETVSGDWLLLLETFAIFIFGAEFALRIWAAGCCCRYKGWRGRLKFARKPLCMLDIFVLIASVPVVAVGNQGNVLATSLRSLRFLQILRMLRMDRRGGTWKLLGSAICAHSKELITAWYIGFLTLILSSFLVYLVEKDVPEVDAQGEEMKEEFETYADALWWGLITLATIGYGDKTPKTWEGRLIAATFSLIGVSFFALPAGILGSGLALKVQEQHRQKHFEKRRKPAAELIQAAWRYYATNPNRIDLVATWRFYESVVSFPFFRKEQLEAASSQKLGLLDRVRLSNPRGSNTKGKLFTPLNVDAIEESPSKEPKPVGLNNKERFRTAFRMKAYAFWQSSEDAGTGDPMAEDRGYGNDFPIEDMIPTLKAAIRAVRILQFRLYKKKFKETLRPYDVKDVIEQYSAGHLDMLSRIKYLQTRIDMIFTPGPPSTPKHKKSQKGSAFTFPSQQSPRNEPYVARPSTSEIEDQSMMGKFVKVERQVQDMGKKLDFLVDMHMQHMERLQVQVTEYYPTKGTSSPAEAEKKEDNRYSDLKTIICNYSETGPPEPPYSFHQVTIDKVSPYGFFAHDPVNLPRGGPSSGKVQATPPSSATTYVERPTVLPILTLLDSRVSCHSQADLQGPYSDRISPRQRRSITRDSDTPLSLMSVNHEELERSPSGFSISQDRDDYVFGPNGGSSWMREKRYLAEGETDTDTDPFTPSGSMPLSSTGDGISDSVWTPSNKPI
Sequence of Voltage-gated potassium channel KCNQ3/KCNQ5 (Q9NR82 whole entry): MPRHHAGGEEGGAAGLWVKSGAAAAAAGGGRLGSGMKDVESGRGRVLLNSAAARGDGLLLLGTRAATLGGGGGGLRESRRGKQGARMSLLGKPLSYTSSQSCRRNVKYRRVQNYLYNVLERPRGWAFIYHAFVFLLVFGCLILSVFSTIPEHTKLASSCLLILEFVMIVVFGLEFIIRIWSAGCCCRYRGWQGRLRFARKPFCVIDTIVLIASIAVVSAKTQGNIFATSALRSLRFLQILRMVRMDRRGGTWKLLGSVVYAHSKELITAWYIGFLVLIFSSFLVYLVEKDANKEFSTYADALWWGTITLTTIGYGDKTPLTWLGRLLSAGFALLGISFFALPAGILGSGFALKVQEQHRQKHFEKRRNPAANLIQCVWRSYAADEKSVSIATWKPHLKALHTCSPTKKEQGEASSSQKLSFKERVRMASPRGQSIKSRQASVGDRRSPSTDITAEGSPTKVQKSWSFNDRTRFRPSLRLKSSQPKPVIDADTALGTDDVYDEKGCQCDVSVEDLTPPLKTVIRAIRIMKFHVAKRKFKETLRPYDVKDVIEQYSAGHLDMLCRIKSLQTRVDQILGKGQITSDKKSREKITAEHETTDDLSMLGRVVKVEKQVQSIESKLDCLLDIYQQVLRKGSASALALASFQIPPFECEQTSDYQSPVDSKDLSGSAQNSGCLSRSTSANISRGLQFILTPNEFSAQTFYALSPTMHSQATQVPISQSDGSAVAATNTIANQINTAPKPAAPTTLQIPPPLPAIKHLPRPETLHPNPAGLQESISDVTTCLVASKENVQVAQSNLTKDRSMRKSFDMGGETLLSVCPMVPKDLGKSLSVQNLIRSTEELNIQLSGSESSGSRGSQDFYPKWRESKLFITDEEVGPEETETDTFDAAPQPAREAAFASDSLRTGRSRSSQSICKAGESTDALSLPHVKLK
Sequence of Voltage-gated potassium channel, IKs; KCNQ1(Kv7.1)/KCNE1(MinK) (P51787 whole entry): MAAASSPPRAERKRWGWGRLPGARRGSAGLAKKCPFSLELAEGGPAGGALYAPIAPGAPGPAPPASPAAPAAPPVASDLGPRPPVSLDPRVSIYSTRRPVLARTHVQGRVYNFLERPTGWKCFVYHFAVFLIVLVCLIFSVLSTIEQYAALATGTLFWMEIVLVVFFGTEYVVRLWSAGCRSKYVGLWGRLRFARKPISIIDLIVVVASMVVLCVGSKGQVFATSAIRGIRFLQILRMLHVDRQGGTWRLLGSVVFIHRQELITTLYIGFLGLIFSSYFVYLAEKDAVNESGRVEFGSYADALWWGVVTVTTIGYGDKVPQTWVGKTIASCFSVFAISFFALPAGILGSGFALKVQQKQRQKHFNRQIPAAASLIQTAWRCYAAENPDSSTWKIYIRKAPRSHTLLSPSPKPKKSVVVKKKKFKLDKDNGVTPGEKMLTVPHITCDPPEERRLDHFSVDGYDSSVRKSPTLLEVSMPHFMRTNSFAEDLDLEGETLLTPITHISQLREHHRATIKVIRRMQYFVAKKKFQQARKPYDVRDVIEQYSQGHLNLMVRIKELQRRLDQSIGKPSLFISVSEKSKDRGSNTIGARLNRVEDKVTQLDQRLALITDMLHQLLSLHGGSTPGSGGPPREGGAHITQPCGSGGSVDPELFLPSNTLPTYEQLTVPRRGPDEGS
Sequence of Voltage-gated potassium channel, KQT; KCNQ2(Kv7.2)/KCNQ3(Kv7.3) (O43526 whole entry): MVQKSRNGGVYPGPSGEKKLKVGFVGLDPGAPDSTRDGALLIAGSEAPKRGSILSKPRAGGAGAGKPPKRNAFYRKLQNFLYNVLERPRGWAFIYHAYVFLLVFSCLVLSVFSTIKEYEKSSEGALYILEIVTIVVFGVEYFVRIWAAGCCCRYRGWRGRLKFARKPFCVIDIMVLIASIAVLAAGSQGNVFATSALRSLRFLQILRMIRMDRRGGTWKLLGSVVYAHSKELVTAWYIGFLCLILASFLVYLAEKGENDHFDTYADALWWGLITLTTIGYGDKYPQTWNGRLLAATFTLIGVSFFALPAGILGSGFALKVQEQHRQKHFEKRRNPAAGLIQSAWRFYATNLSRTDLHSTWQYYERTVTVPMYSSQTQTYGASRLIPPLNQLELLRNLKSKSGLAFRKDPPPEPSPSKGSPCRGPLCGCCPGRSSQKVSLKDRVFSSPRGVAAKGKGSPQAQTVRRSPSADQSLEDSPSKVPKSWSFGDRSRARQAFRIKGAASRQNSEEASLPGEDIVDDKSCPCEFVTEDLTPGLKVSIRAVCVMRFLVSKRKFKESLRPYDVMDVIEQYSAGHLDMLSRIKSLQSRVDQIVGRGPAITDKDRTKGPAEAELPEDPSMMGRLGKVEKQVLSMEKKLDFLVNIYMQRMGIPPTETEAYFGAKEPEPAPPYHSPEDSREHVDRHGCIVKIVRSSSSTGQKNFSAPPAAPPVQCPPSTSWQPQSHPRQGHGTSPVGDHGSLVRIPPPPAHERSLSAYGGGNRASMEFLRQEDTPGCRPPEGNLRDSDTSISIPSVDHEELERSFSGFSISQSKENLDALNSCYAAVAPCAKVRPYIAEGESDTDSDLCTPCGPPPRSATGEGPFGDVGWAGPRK
Sequence of Voltage-gated potassium channel, KQT; KCNQ2(Kv7.2)/KCNQ3(Kv7.3) (O43525 whole entry): as the sequence (O43525 whole entry) above
Sequence of Voltage-gated inwardly rectifying potassium channel KCNH2 (Q12809 whole entry): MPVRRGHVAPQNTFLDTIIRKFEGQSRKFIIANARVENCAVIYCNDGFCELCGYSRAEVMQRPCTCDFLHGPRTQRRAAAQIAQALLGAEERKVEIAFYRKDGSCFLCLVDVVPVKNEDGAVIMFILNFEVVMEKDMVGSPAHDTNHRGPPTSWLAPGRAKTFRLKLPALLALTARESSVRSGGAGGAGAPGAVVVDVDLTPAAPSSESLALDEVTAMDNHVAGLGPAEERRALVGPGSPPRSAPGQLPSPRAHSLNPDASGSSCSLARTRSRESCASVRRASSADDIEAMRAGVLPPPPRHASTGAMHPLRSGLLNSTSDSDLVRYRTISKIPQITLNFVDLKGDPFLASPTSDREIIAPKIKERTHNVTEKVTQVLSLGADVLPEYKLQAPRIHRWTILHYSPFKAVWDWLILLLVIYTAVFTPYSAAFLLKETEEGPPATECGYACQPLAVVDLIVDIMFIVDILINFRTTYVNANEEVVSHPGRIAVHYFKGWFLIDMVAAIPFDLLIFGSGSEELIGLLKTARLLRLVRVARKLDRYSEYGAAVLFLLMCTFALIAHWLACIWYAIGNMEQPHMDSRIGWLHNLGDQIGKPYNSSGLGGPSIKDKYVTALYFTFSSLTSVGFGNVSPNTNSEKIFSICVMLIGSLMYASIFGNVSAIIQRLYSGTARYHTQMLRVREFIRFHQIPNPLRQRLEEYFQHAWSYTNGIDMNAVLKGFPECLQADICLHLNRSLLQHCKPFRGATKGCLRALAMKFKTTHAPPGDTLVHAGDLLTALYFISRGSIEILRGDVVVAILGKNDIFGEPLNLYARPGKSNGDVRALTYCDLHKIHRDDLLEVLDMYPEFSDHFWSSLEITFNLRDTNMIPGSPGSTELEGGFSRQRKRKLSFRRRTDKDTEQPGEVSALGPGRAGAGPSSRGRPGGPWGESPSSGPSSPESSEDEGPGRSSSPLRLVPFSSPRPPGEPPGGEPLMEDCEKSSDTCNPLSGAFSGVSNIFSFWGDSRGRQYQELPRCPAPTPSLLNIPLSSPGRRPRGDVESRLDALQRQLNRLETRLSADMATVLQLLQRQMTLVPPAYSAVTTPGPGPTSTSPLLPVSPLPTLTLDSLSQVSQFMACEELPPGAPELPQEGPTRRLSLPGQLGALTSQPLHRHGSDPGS

| SMILES | EC50 [2] [µM] | IC50 [3] [µM] | also measured |
| --- | --- | --- | --- |
| O=C(Nc1ccccc1)c1ccc(Cl)c(Cl)c1 |  |  | EC50 [1]: > 10 µM |
| O=C(Nc1ccc(Cl)nc1)c1cccc(F)c1F | > 10 |  |  |
| O=C(Nc1ccccn1)c1ccc(Cl)c(Cl)c1 |  |  | EC50 [1]: > 10 µM |
| COc1ccc(NC(=O)c2ccc(F)c(F)c2)cn1 | > 10 |  |  |
| O=C(Nc1ccc(Cl)nc1)c1ccc(Cl)c(Cl)c1 | 0.67 | 17 |  |
| COc1cccc(C(=O)Nc2ccc(Cl)nc2)c1 | 5.5 |  |  |
| O=C(Nc1ccc(Cl)nc1)c1ccc(Cl)cc1 |  | 15 |  |
| O=C(Nc1ccc(Cl)nc1)c1ccc(C(F)(F)F)c(F)c1 | 0.37 | 3.4 |  |
| O=C(Nc1ccc(Cl)nc1)c1ccc(Sc2ccc(F)cc2)c(F)c1 | 0.08 | > 100 |  |
| O=C(Nc1ccc(Cl)nc1)c1ccc(C(F)(F)F)cc1 | 0.32 | 2.9 |  |
| O=C(Nc1ccc(Cl)nc1)c1cccc(Cl)c1 | 0.27 | 41 |  |
| O=C(Nc1ccc(Cl)nc1)c1ccc(F)c(C(F)(F)F)c1 | 0.42 | 3.4 |  |
| O=C(Nc1ccc(F)nc1)c1ccc(F)c(F)c1 | 4.8 |  |  |
| CC(C)Sc1ccc(C(=O)Nc2ccc(Cl)nc2)cc1F | 0.11 | 5.8 |  |
| CSc1ccc(NC(=O)c2ccc(F)c(F)c2)cn1 | > 10 |  |  |
| O=C(Nc1ccc(Cl)nc1)c1ccccc1 | 1.6 | > 100 |  |
| O=C(Nc1cnc(Cl)nc1)c1cccc(Cl)c1 | 1.1 | 78 | EC50 [4]: 14 µM |
| O=C(Nc1ccc(Cl)nc1)c1ccccc1F | > 10 |  |  |
| N#Cc1cccc(C(=O)Nc2ccc(Cl)nc2)c1 | > 10 |  |  |
| CCOc1ccc(C(=O)Nc2ccc(Cl)nc2)cc1F | 0.57 | > 100 |  |
| COc1ccc(C(=O)Nc2ccc(Cl)nc2)cc1F | 3.2 | > 100 |  |
| O=C(Nc1ccc(Cl)nc1)c1ccc(Oc2ccccc2)c(F)c1 | 0.03 | 1.3 |  |
| O=C(Nc1ccc(Cl)nc1)c1ccc(F)c(F)c1 | 0.38 | 41 | Activity [5]: Toxic; Activity [6]: Toxic; Activity [7]: Toxic; ED50 [8]: 1.5 mg/kg; ED50 [9]: 2.2 mg/kg |
| N#Cc1ccc(C(=O)Nc2ccc(Cl)nc2)cc1F | 1.1 | 51 |  |
| O=C(Nc1ccc(Cl)nc1)c1cccc(F)c1 | 1.1 | 77 |  |
| O=C(Nc1cnc(Cl)nc1)c1ccc(F)c(F)c1 | 0.69 | > 100 | clearance [10]: 17.3 mL/min/kg; Ratio EC50 [11]: 20; Tmax [12]: 30 min; IC50 [13]: > 30 µM; Activity [14]: inactive; EC50 [4]: 14.3 µM; bioavailability [15]: 63%; Vz/F [16]: 1.804 L/kg; IC50 [17]: > 30 µM; IC50 [18]: > 30 µM; ED50 [8]: 1.5 mg/kg; half-life [19]: 72 min; ED50 [9]: < 1 mg/kg |
| O=C(Nc1cnc(Cl)nc1)c1cccc(F)c1 | 7.2 | > 100 | EC50 [4]: 23 µM |
| Cc1ccc(C(=O)Nc2cnc(Cl)nc2)cc1F | 0.6 | 93 | EC50 [4]: 10 µM |

| SMILES | EC50 [2] [µM] | IC50 [3] [µM] | also measured |
| --- | --- | --- | --- |
| O=C(Nc1ccc(O)nc1)c1ccc(F)c(F)c1 | > 10 |  |  |
| CC(C)Oc1ccc(C(=O)Nc2ccc(Cl)nc2)cc1F | 0.17 | > 100 |  |
| O=C(Nc1ccc(N2CCOCC2)nc1)c1ccc(F)c(F)c1 | 7.8 |  |  |
| O=C(Nc1ccc(Cl)nc1)c1ccc(F)c(Cl)c1 | 0.19 | 22 |  |
| O=C(Nc1ccc(N2CCCC2)nc1)c1ccc(F)c(F)c1 | 0.48 |  |  |
| Cc1ccc(C(=O)Nc2ccc(Cl)nc2)cc1F | 0.28 | 33 |  |
| O=C(Nc1ccc(Cl)nc1)c1ccc(Cl)c(F)c1 | 0.08 | 15 |  |
| O=C(Nc1ccc(Cl)nc1)c1ccc(F)cc1 | 0.98 | 66 |  |
| CC(C)CSc1ccc(C(=O)Nc2ccc(Cl)nc2)cc1F | 0.14 | > 100 |  |
| O=C(Nc1cccnc1)c1ccc(Cl)c(Cl)c1 |  |  | EC50 [1]: 6 µM |
| O=C(Nc1ccc(Cl)nc1)c1ccc(-c2ccccc2)cc1 | 0.26 | > 30 |  |
| O=C(Nc1ccc(Cl)nc1)c1ccc(Oc2ccccc2)cc1 | 0.01 | 1.9 |  |
| O=C(Nc1cnc(Cl)nc1)c1ccc(Cl)c(F)c1 | 0.41 | 49 | EC50 [4]: 9 µM |
| O=C(Nc1cnc(Cl)nc1)c1cccc(C(F)(F)F)c1 | 4.3 | 35 | EC50 [4]: 28 µM |
| O=C(Nc1ccc(Cl)nc1)c1ccc(NCCc2ccccc2)c(F)c1 | 0.18 | > 100 |  |
| Cc1ccc(NC(=O)c2ccc(F)c(F)c2)cn1 | 6.8 |  |  |
| CC(C)CS(=O)(=O)c1ccc(C(=O)Nc2ccc(Cl)nc2)cc1F | 0.26 | 54 |  |
| N#Cc1ccc(NC(=O)c2ccc(F)c(F)c2)cn1 | 10 |  |  |
| O=C(Nc1ccc(Cl)nc1)c1ccc(S(=O)(=O)Cc2ccc(F)cc2)c(F)c1 | 0.16 | > 100 |  |
| O=C(Nc1ccncc1)c1ccc(Cl)c(Cl)c1 |  |  | EC50 [1]: > 10 µM |
| Cc1ccc(C(=O)Nc2ccc(Cl)nc2)cc1C | 0.69 | > 100 |  |
| O=C(Nc1ccc(Cl)nc1)c1ccc(SCc2ccc(F)cc2)c(F)c1 | 1.6 | > 100 |  |
| O=C(Nc1ccc(Cl)nc1)c1cccc(C(F)(F)F)c1 | 0.39 | 5.8 |  |
| O=C(Nc1ccc(C(F)(F)F)nc1)c1ccc(F)c(F)c1 | > 10 |  |  |
| O=C(Nc1ccc(Cl)nc1)c1ccc(S(=O)(=O)c2ccc(F)cc2)c(F)c1 | 0.07 | > 100 |  |
| O=C(Nc1ccc(NC2CC2)nc1)c1ccc(F)c(F)c1 | 2.7 |  |  |
| NS(=O)(=O)c1ccc(C(=O)Nc2ccc(Cl)nc2)cc1 | > 10 |  |  |
